# Experimental data as given in ChEMBL document CHEMBL1255505, “Synthesis of new series of quinoxaline based MAO-inhibitors and docking studies” (Eur J Med Chem, 2010).
# Assays:
# [1] = target: Amine oxidase [flavin-containing] B (Bos taurus) (UniProt P56560)
# [2] = Inhibition of MAOA by spectrofluorimetry
# [3] = Selectivity index ratio of IC50 for MAOB to IC50 for MAOA
# Outline: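 Bovine brain mitochondria (6 mg/ml) in 0.25 M phosphate buffer, pH 7.4, with 0.1 mM isoform-specific substrate. Compound in propylene glycol at 0.5 nM–0.1 M; 60 min at 37 °C, perchloric acid stop, fluorimetric read. Six samples in duplicate; ratio of the MAO-B and MAO-A IC50s.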
# Chain of Amine oxidase [flavin-containing] B (Bos taurus) (P56560 whole entry, looked up): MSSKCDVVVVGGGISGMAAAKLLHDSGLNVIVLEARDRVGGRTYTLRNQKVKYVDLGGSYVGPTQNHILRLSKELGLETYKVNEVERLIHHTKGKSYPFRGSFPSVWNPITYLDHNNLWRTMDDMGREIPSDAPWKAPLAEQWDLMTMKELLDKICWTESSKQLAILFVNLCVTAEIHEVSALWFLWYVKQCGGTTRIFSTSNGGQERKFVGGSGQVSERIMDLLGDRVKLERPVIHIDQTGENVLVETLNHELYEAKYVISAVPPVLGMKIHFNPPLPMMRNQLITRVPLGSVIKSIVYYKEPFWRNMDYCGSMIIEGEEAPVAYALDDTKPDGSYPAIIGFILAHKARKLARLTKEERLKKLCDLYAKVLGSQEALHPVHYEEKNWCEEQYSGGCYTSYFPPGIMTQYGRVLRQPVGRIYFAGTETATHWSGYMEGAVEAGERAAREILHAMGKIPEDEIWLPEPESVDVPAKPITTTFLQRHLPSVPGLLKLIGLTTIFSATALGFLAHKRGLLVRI
Compound,IC50 [1],IC50 [2],Ratio IC50 [3]
C/C(=N\Nc1nc2ccccc2nc1Cc1ccccc1)c1ccccc1,980 µM,0.079 µM,12400
COc1ccc(/C=N/Nc2nc3ccccc3nc2Cc2ccccc2)cc1OC,460 µM,0.056 µM,8210
O=C(c1ccccc1)c1nc2ccccc2n2cnnc12,940 µM,0.75 µM,1250
COc1cc(/C(C)=N/Nc2nc3ccccc3nc2Cc2ccccc2)cc(OC)c1OC,260 µM,0.029 µM,8960
C=NNc1nc2ccccc2nc1Cc1ccccc1,950 µM,0.086 µM,10400
CN(C)c1ccc(/C=N/Nc2nc3ccccc3nc2Cc2ccccc2)cc1,880 µM,0.083 µM,10600
C(=N\Nc1nc2ccccc2nc1Cc1ccccc1)/c1ccccc1,320 µM,0.081 µM,3950
C/C(=N\Nc1nc2ccccc2nc1Cc1ccccc1)c1ccc(C)cc1,740 µM,0.086 µM,8600
C/C(=N\Nc1nc2ccccc2nc1Cc1ccccc1)c1ccc(O)cc1,8400 µM,0.0028 µM,3e+06
CN(C)c1ccc(-c2nnc3c(C(=O)c4ccccc4)nc4ccccc4n23)cc1,7300 µM,0.0027 µM,2.7e+06
C/C(=N\Nc1nc2ccccc2nc1Cc1ccccc1)c1ccccn1,980 µM,0.091 µM,10800
COc1ccccc1/C=N/Nc1nc2ccccc2nc1Cc1ccccc1,790 µM,0.083 µM,9510
O=C(c1ccccc1)c1nc2ccccc2n2c(-c3ccccc3)nnc12,240 µM,0.0027 µM,88800
C/C(=N\Nc1nc2ccccc2nc1Cc1ccccc1)c1ccc(N)cc1,860 µM,0.0098 µM,87700
Cc1ccsc1/C=N/Nc1nc2ccccc2nc1Cc1ccccc1,860 µM,–,–
Oc1ccc(/C=N/Nc2nc3ccccc3nc2Cc2ccccc2)cc1,7900 µM,0.0034 µM,2.32e+06
C/C(=N\Nc1nc2ccccc2nc1Cc1ccccc1)c1cccs1,850 µM,0.064 µM,13300
c1ccc(Cc2nc3ccccc3n3c(-c4ccccc4)nnc23)cc1,980 µM,0.082 µM,12000
O=C(c1ccccc1)c1nc2ccccc2n2c(-c3ccccc3Cl)nnc12,380 µM,0.088 µM,4310
COc1ccc(/C(C)=N/Nc2nc3ccccc3nc2Cc2ccccc2)cc1,280 µM,0.089 µM,3140

# Now those with a lower IC50 [1], led by results:
IC50 [1],IC50 [2],Ratio IC50 [3],Compound
230 µM,0.022 µM,10400,O=C(c1ccccc1)c1nc2ccccc2n2c(-c3ccc([N+](=O)[O-])cc3)nnc12
89 µM,–,–,C/C(=N\Nc1nc2ccccc2nc1Cc1ccccc1)c1ccc([N+](=O)[O-])cc1
87 µM,0.0058 µM,15000,Clc1ccccc1/C=N/Nc1nc2ccccc2nc1Cc1ccccc1
79 µM,–,–,COc1ccc(/C=N/Nc2nc3ccccc3nc2Cc2ccccc2)cc1
72 µM,0.0061 µM,11800,Clc1ccccc1-c1nnc2c(Cc3ccccc3)nc3ccccc3n12
84 µM,0.076 µM,1100,Clc1ccc(/C=N/Nc2nc3ccccc3nc2Cc2ccccc2)cc1
73 µM,–,–,CN(C)c1ccc(-c2nnc3c(C(=O)c4ccccc4)nc4ccccc4n23)cc1Br
95 µM,0.087 µM,1090,c1ccc(Cc2nc3ccccc3n3cnnc23)cc1
86 µM,0.0068 µM,12600,COc1ccc(-c2nnc3c(C(=O)c4ccccc4)nc4ccccc4n23)cc1OC
87 µM,–,–,C(=N\Nc1nc2ccccc2nc1Cc1ccccc1)/c1ccc2c(c1)OCO2
85 µM,–,–,COc1ccc(-c2nnc3c(C(=O)c4ccccc4)nc4ccccc4n23)cc1
